Key:
[1] = Percent of monocationic species at a pH of 6.5 was determined
Procedure, shortened: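 Monocationic percentage at pH 6.5 computed with the Henderson-Hasselbach equation from pKa values measured by potentiometric titration with 0.1 N KOH in water containing a little methanol.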

[2] = Dissociation constant for formamidine ring; format: physicochemical
Procedure, shortened: (§1)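 Macroscopic ionization constants (pKa) by potentiometric titration of compound dissolved in previously boiled distilled water with 2 mL methanol; titrated with 0.1 N KOH in 0.1-equivalent additions, pH read at equilibrium after each addition.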

[3] = Dissociation constant for imidazole ring; format: physicochemical; procedure, shortened: as §1
[4] = molecular target: Histamine H2 receptor (Cavia porcellus) (UniProt P47747); experiment: Antagonist activity against histamine H2 receptor was evaluated in guinea pig atria; value ranges from (3.6-16.1)x10E-9; format: functional
Histamine H2 receptor (Cavia porcellus), sequence (P47747 whole entry): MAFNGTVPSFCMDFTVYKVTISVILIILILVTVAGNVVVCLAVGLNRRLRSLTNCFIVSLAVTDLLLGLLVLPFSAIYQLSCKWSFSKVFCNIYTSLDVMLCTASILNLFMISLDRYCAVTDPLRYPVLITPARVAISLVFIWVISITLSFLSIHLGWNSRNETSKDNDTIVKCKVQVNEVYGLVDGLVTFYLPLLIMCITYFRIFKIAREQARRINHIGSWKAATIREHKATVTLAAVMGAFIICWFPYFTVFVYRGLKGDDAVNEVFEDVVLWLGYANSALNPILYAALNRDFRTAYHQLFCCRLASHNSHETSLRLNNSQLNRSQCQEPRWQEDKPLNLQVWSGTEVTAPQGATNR
Procedure, shortened: (§2)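 Spontaneously beating atria from male Dunkin-Hartley guinea pigs (400–500 g) in oxygenated (O2/CO2 95:5) McEwen's solution, pH 6.5, 32 °C; rate recorded by instantaneous rate meter. Cumulative histamine up to maximal chronotropic response; antagonist equilibrated 60 min. K_B = [B]/(DR − 1), DR being histamine dose ratios at half-maximal response with and without several antagonist concentrations; multiple-regression evaluation.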

[5] = molecular target: Histamine H2 receptor (Cavia porcellus) (UniProt P47747); experiment: Antagonist activity against histamine H2 receptor was evaluated in guinea pig atria; value ranges from (40.2-93.3) x10E-9; format: functional; procedure, shortened: as §2
[6] = molecular target: Histamine H2 receptor (Cavia porcellus) (UniProt P47747); experiment: Antagonist activity against histamine H2 receptor was evaluated in guinea pig atria; value ranges from (3.8-119)x10E-9; format: functional; procedure, shortened: as §2
[7] = Dissociation constant for imidazole ring; ND means not determined because of product insolubility; format: physicochemical; procedure, shortened: as §1

| SMILES | pKa [2] | pKa [3] | Kb [4] [nM] | Kb [5] [nM] | Kb [6] [nM] | pKa [7] | Monocation species [1] [%] |
| --- | --- | --- | --- | --- | --- | --- | --- |
| FC(F)(F)C/N=C/Nc1ccc(-c2c[nH]cn2)cc1 | 6.14 | 4.45 | 7.6 |  |  |  | 29.5 |
| FCC/N=C/Nc1ccc(-c2c[nH]cn2)cc1 | 8.12 | 5.55 |  | 61 |  |  | 87.56 |
| N#C/N=C/Nc1ccc(-c2c[nH]cn2)cc1 | < 1 |  |  |  |  | Insoluble |  |

The next lines start with results.

| pKa [2] | pKa [3] | Kb [4] [nM] | Kb [5] [nM] | Kb [6] [nM] | pKa [7] | SMILES | Monocation species [1] [%] |
| --- | --- | --- | --- | --- | --- | --- | --- |
| 8.65 | 5.57 |  |  |  |  | CC/N=C/Nc1ccc(-c2c[nH]cn2)cc1 | 88.78 |
| 6.6 | 4.54 |  |  | 21 |  | FC(F)C/N=C/Nc1ccc(-c2c[nH]cn2)cc1 | 54.64 |

Reference: ChEMBL document CHEMBL1124468, “N-(fluoroethyl)(imidazolylphenyl)formamidines. The issue of the active species of mifentidine” (J Med Chem, 1989)
